In brackets after ≈: the same amount, converted by molar mass.
What was measured:
[1] = test system: C. albicans; details: subinhibitory concentrations; cited from earlier work
[2] = test system: C. albicans; test: Determination of MIC by broth microdilution; type: cell-based; details: Candida albicans, read-out: MICs, strain YEM30, wild-type strain
[3] = test system: C. albicans YEM30; test: Drug resistance development test; type: cell-based, Candida albicans
[4] = test system: C. albicans YEM30; test: G. mellonella-C. albicans infection model; type: in vivo, Galleria mellonella; details: 2 μg/larva, 2 h after infection
Procedure, shortened: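 Larvae were infected with 10 μL YEM30 (2 × 10^5 CFU/mL) into the last right foreleg. After 2 h they were injected with 10 μL of test compound (2 μg/larva), fluconazole (2 μg/larva) or PBS, then kept at 37°C in the dark. Death was no response to slight contact; survival was scored daily for 5 days (log-rank test). For fungal burden (40 larvae/group), six larvae/day were homogenized in PBS, serially diluted and plated on YPD.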

SMILES | farnesol levels compared to untreated cells [1] | MIC [2] [µg/mL] | MIC ([3]; Candida albicans, YEM30, read-out: MIC value after consecutive treatment) [µg/mL] | drug resistance development ([3]; YEM30, consecutive treatment with 1/2 MIC, up to 40 days) | fungal burden vs control group [4] | survival rate of infected larvae ([4]; 5 days) [%]
C/C=C/CCCC/C=C/CCCCC(=O)O[C@@H]1[C@@H](O)[C@@]2(CCC(C)C(O)C(C)C/C=C/c3ccccc3)O[C@H](C(=O)O)[C@@](O)(C(=O)O)[C@]1(C(=O)O)O2 (stereo partly drawn) [zaragozic acid B] | 8–10 folds |  |  |  |  | 
OC(Cn1cncn1)(Cn1cncn1)c1ccc(F)cc1F [FLC, Fluconazole] |  | 1 (≈ 3.27 µM) | 8 (≈ 26.1 µM) | developed drug resistance after being treated with 1/2 MIC of FLC for 5 days | greatly reduced the fungal burden | 73

Reference: article PMC10321171 (Virulence, 2023)
